Experimental data from ChEMBL document CHEMBL5705905, “Pharmacological targeting of kinases MST1 and MST2 augments tissue repair and regeneration” (Sci Transl Med, 2016).

Legend:
[1] = target: Serine/threonine-protein kinase TAO3 (Homo sapiens, UniProt Q9H2K8); assay: Inhibition of TAOK3 (unknown origin) in presence of ATP by enzymatic assay
[2] = target: Ephrin type-B receptor 1 (Homo sapiens) (UniProt P54762); assay: Inhibition of EPHB1 (unknown origin) assessed as remaining activity at 1 uM by Kinome scan method relative to control
[3] = target: RAC-gamma serine/threonine-protein kinase (Homo sapiens) (UniProt Q9Y243); assay: Inhibition of AKT3 (unknown origin) assessed as remaining activity at 1 uM by Kinome scan method relative to control
Chain of RAC-gamma serine/threonine-protein kinase (Homo sapiens) (Q9Y243 whole entry): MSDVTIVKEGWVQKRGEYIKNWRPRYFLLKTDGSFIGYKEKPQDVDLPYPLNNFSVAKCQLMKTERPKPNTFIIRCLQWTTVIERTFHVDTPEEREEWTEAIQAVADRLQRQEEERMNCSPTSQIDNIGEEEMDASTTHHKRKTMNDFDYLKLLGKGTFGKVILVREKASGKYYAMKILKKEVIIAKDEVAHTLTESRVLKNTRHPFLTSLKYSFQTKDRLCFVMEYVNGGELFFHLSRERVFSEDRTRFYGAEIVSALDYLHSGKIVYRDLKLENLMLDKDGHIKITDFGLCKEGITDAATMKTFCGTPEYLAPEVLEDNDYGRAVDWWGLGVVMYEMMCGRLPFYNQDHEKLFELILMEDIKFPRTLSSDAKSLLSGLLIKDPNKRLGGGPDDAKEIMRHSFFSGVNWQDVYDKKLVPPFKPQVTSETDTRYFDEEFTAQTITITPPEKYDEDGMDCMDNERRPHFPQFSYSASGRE
Method in brief: (§1)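 Active-site-dependent competition-binding (KINOMEscan) panel of 468 kinases, test compound at 1 μM (from a 10 mM DMSO stock). Read-out is ctrl% = (test signal − positive control signal)/(negative control signal − positive control signal) × 100. DMSO is the negative control (100%) and a control compound is the positive control (0%). Lower ctrl% means tighter binding.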

[4] = target: Cyclin-dependent kinase 9 (Homo sapiens) (UniProt P50750); assay: Inhibition of CDK9 (unknown origin) assessed as remaining activity at 1 uM by Kinome scan method relative to control
Method in brief: (§2)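 Active-site-dependent competition-binding profiling (KINOMEscan) at 1 μM against a 468-kinase panel; compound supplied from a 10 mM DMSO stock. Read-out is ctrl% = (test signal − positive control signal)/(negative control signal − positive control signal) × 100. DMSO is the negative control (100%) and a control compound the positive control (0%). Lower ctrl% means tighter binding.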

[5] = target: NUAK family SNF1-like kinase 1 (Homo sapiens) (UniProt O60285); assay: Inhibition of ARK5 (unknown origin) assessed as remaining activity at 1 uM by Kinome scan method relative to control; method in brief: as §1
[6] = target: Dual specificity mitogen-activated protein kinase kinase 5 (Homo sapiens) (UniProt Q13163); assay: Inhibition of MEK5 (unknown origin) assessed as remaining activity at 1 uM by Kinome scan method relative to control
[7] = target: Calcium/calmodulin-dependent protein kinase type II subunit beta (Homo sapiens) (UniProt Q13554); assay: Inhibition of CAMK2B (unknown origin) assessed as remaining activity at 1 uM by Kinome scan method relative to control; method in brief: as §2
[8] = target: Mitogen-activated protein kinase 15 (Homo sapiens) (UniProt Q8TD08); assay: Inhibition of ERK8 (unknown origin) assessed as remaining activity at 1 uM by Kinome scan method relative to control
[9] = target: Serine/threonine-protein kinase Chk1 (Homo sapiens) (UniProt O14757); assay: Inhibition of CHEK1 (unknown origin) assessed as remaining activity at 1 uM by Kinome scan method relative to control; method in brief: as §2
Chain of Serine/threonine-protein kinase Chk1 (Homo sapiens) (O14757 whole entry): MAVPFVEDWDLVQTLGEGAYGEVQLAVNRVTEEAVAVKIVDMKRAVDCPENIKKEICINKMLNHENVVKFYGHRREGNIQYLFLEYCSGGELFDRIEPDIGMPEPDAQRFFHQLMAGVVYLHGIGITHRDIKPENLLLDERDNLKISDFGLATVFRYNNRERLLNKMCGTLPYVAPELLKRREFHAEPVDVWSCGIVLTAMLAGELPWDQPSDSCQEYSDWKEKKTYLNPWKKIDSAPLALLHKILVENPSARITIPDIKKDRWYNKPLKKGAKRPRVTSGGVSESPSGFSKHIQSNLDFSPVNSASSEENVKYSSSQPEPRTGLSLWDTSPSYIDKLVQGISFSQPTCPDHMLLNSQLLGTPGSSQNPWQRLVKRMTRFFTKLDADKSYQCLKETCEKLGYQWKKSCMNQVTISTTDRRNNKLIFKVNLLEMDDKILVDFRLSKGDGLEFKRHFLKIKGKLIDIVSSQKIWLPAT

[10] = target: Ephrin type-A receptor 6 (Homo sapiens) (UniProt Q9UF33); assay: Inhibition of EPHA6 (unknown origin) assessed as remaining activity at 1 uM by Kinome scan method relative to control
[11] = target: SNF-related serine/threonine-protein kinase (Homo sapiens) (UniProt Q9NRH2); assay: Inhibition of SNRK (unknown origin) assessed as remaining activity at 1 uM by Kinome scan method relative to control
[12] = target: Serine/threonine-protein kinase 26 (Homo sapiens, UniProt Q9P289); assay: Inhibition of MST4 (unknown origin) in presence of ATP by enzymatic assay
[13] = AUC (0 to t) in male Sprague-Dawley rat at 5 mg/kg, iv measured for 24 hrs by LC-MS/MS analysis; type: ADME, organism-based; conditions: in vivo
Method in brief: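 Sprague-Dawley rats, single intravenous or oral dose. Parameters (half-life, AUC, bioavailability) reported in a supplementary table.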

[14] = target: Receptor-type tyrosine-protein kinase FLT3 (Homo sapiens) (UniProt P36888); assay: Inhibition of FLT3-autoinnibited (unknown origin) assessed as remaining activity at 1 uM by Kinome scan method relative to control
[15] = target: Dual specificity protein kinase CLK1 (Homo sapiens) (UniProt P49759); assay: Inhibition of CLK1 (unknown origin) assessed as remaining activity at 1 uM by Kinome scan method relative to control; method in brief: as §2
Chain of Dual specificity protein kinase CLK1 (Homo sapiens) (P49759 whole entry, looked up): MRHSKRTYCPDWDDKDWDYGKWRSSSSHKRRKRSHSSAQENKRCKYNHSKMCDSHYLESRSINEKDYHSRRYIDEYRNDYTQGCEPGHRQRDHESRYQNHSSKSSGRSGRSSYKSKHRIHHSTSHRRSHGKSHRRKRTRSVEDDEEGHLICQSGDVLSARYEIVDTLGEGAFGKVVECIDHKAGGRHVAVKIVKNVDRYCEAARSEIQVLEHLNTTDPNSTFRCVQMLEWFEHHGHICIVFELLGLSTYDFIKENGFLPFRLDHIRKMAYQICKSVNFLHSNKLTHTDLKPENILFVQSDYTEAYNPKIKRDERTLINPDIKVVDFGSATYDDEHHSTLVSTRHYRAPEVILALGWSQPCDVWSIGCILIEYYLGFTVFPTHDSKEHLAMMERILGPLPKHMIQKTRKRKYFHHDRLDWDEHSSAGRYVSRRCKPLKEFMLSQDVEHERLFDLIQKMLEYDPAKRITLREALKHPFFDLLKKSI

[16] = target: Serine/threonine-protein kinase MRCK beta (Homo sapiens) (UniProt Q9Y5S2); assay: Inhibition of MRCKB (unknown origin) assessed as remaining activity at 1 uM by Kinome scan method relative to control
[17] = target: Bone morphogenetic protein receptor type-2 (Homo sapiens) (UniProt Q13873); assay: Inhibition of BMPR2 (unknown origin) assessed as remaining activity at 1 uM by Kinome scan method relative to control; method in brief: as §1
Chain of Bone morphogenetic protein receptor type-2 (Homo sapiens) (Q13873 whole entry): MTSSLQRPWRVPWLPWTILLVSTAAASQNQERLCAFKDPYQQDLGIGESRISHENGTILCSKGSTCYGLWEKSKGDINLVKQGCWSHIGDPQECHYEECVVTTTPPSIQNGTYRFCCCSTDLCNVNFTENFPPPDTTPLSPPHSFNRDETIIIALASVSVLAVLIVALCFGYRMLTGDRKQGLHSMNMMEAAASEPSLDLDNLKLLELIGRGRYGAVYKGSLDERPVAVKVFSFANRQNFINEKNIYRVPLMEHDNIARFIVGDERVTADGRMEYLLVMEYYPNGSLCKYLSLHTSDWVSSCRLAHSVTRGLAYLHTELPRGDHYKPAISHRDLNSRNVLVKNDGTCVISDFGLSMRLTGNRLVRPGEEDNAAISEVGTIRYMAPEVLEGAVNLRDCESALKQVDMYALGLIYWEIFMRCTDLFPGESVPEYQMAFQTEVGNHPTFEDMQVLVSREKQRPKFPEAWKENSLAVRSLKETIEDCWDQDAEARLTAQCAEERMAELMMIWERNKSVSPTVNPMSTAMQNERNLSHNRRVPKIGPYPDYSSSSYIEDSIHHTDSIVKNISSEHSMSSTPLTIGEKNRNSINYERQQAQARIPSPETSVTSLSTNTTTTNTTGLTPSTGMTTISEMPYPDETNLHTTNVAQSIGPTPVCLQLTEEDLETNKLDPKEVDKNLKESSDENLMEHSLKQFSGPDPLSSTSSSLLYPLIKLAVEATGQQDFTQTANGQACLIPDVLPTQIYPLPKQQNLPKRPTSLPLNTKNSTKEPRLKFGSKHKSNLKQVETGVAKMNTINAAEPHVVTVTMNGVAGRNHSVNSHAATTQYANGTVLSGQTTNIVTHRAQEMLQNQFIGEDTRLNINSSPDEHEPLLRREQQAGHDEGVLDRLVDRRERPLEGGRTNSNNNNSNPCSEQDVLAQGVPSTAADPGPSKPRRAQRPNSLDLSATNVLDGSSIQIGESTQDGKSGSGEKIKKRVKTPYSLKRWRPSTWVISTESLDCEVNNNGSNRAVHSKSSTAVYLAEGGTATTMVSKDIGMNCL

[18] = target: Cyclin-dependent kinase 14 (Homo sapiens) (UniProt O94921); assay: Inhibition of PFTK1 (unknown origin) assessed as remaining activity at 1 uM by Kinome scan method relative to control
[19] = test system: Phosphatidylinositol 4,5-bisphosphate 3-kinase catalytic subunit alpha isoform (Homo sapiens), P42336 [M1043I]; assay: Inhibition of PIK3CA M1043I mutant (unknown origin) assessed as remaining activity at 1 uM by Kinome scan method relative to control
[20] = target: Cyclin-dependent kinase 16 (Homo sapiens) (UniProt Q00536); assay: Inhibition of PCTK1 (unknown origin) assessed as remaining activity at 1 uM by Kinome scan method relative to control
Chain of Cyclin-dependent kinase 16 (Homo sapiens) (Q00536 whole entry): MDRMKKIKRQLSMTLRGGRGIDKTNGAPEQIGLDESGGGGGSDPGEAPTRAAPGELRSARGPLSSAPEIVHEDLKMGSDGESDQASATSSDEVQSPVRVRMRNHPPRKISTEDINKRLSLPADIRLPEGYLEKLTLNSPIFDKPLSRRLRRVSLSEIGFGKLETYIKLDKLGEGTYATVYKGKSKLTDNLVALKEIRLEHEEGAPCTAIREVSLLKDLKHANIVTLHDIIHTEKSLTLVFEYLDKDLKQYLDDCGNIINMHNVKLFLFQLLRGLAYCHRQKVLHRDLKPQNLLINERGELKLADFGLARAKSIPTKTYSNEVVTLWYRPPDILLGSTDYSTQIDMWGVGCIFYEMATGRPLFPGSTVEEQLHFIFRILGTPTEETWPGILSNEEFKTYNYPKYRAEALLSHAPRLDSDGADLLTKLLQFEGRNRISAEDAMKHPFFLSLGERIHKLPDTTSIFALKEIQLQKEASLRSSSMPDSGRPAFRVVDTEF

HepG2 = assay: Induction of apoptosis in human HepG2 cells assessed as early apoptosis cells at 3 uM by annexinV staining (Rvb =4.16 %); type: functional
[21] = target: Serine/threonine-protein kinase mTOR (Homo sapiens) (UniProt P42345); assay: Inhibition of MTOR (unknown origin) assessed as remaining activity at 1 uM by Kinome scan method relative to control
[22] = target: Ribosomal protein S6 kinase alpha-3 (Homo sapiens) (UniProt P51812); assay: Inhibition of N-terminal kinase domain RSK2 (unknown origin) assessed as remaining activity at 1 uM by Kinome scan method relative to control
[23] = target: Myosin-IIIa (Homo sapiens) (UniProt Q8NEV4); assay: Inhibition of MYO3A (unknown origin) assessed as remaining activity at 1 uM by Kinome scan method relative to control
[24] = target: Cyclin-G-associated kinase (Homo sapiens) (UniProt O14976); assay: Inhibition of GAK (unknown origin) assessed as remaining activity at 1 uM by Kinome scan method relative to control
[25] = target: Mitogen-activated protein kinase 9 (Homo sapiens) (UniProt P45984); assay: Inhibition of JNK2 (unknown origin) assessed as remaining activity at 1 uM by Kinome scan method relative to control
[26] = target: Protein-tyrosine kinase 6 (Homo sapiens) (UniProt Q13882); assay: Inhibition of BRK (unknown origin) assessed as remaining activity at 1 uM by Kinome scan method relative to control; method in brief: as §1
Chain of Protein-tyrosine kinase 6 (Homo sapiens) (Q13882 whole entry, looked up): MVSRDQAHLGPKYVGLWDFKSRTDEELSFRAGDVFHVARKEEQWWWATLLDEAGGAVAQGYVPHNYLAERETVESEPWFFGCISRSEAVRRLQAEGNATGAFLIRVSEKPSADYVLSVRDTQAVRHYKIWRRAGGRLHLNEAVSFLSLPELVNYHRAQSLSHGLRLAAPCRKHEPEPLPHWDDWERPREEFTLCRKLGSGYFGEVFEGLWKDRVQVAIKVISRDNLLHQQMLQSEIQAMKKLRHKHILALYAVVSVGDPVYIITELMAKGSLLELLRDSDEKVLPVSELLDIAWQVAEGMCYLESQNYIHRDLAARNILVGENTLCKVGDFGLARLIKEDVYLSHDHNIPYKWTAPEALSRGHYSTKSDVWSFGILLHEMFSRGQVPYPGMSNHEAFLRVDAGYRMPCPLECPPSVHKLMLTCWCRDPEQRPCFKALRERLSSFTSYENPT

[27] = target: Protein kinase C theta type (Homo sapiens) (UniProt Q04759); assay: Inhibition of PRKCQ (unknown origin) assessed as remaining activity at 1 uM by Kinome scan method relative to control
Chain of Protein kinase C theta type (Homo sapiens) (Q04759 whole entry, looked up): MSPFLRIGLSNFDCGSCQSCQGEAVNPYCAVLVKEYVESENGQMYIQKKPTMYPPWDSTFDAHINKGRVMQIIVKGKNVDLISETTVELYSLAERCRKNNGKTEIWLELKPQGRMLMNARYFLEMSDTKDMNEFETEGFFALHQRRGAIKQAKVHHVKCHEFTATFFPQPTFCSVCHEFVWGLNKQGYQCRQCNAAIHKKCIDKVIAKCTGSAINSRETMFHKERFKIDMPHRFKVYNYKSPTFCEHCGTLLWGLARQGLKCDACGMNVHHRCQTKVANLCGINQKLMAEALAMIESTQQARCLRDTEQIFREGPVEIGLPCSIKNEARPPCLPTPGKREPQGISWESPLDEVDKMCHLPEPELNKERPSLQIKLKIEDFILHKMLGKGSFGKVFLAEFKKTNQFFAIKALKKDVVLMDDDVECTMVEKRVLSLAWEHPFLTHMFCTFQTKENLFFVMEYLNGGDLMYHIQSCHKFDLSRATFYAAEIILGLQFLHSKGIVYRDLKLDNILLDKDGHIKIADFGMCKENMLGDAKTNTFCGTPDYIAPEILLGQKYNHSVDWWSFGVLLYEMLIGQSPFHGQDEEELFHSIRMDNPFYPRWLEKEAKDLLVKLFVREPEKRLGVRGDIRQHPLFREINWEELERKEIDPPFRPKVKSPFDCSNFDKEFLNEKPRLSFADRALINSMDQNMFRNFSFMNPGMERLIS

[28] = target: Mitogen-activated protein kinase 6 (Homo sapiens) (UniProt Q16659); assay: Inhibition of ERK3 (unknown origin) assessed as remaining activity at 1 uM by Kinome scan method relative to control
[29] = target: Ephrin type-A receptor 4 (Homo sapiens) (UniProt P54764); assay: Inhibition of EPHA4 (unknown origin) assessed as remaining activity at 1 uM by Kinome scan method relative to control

Chain of Serine/threonine-protein kinase TAO3 (Q9H2K8 whole entry): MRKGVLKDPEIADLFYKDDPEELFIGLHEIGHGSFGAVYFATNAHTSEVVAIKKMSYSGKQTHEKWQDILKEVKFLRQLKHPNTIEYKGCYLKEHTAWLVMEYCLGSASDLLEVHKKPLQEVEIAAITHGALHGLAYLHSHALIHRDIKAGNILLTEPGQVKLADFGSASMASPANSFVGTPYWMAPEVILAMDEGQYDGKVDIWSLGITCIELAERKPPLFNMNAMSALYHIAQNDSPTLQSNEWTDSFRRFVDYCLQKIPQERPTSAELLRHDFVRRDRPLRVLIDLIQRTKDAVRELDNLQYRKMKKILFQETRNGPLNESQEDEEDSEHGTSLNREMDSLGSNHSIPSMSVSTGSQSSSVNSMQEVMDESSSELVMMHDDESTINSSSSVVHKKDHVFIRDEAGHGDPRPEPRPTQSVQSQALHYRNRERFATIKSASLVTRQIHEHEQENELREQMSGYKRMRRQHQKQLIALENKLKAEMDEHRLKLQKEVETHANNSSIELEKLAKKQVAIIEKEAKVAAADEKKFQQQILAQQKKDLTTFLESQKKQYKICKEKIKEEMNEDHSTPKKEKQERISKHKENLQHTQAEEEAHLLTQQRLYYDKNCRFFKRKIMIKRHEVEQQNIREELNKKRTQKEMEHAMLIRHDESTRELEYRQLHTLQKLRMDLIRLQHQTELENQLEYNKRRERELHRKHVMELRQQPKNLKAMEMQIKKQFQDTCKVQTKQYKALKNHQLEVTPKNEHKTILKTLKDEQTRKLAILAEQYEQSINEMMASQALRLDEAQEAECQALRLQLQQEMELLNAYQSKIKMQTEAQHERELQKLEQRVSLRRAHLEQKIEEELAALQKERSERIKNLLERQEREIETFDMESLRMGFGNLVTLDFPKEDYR

**Q.** Which IC50 [1] does the source give for `CN1C(=O)c2sccc2N(C)c2nc(Nc3ccc(S(N)(=O)=O)cc3)ncc21` here?
**A.** 254 nM

**Q.** What about the Activity [2] of the same molecule?
**A.** 100%

**Q.** What about the Activity [3] of the same molecule?
**A.** 98%

**Q.** And the Activity [4]?
**A.** 84%

**Q.** What about the Activity [5] of the same molecule?
**A.** 96%

**Q.** What about the Activity [6] of the same molecule?
**A.** 79%

**Q.** And the Activity [7]?
**A.** 73%

**Q.** What about the Activity [8] of the same molecule?
**A.** 79%

**Q.** And the Activity [9]?
**A.** 73%

**Q.** What about the Activity [10] of the same molecule?
**A.** 99%

**Q.** And the Activity [11]?
**A.** 100%

**Q.** And the IC50 [12]?
**A.** 27.3 nM

**Q.** What about the AUC(0-t) at 24 h [13] of the same molecule?
**A.** 1260 ng·h/mL

**Q.** What about the Activity [14] of the same molecule?
**A.** 100%

**Q.** What about the Activity [15] of the same molecule?
**A.** 72%

**Q.** What about the Activity [16] of the same molecule?
**A.** 100%

**Q.** What about the Activity [17] of the same molecule?
**A.** 100%

**Q.** What about the Activity [18] of the same molecule?
**A.** 100%

**Q.** And the Activity [19]?
**A.** 77%

**Q.** And the Activity [20]?
**A.** 93%

**Q.** What about the Activity (HepG2) of the same molecule?
**A.** 4.04%

**Q.** And the Activity [21]?
**A.** 84%

**Q.** And the Activity [22]?
**A.** 76%

**Q.** What about the Activity [23] of the same molecule?
**A.** 100%

**Q.** What about the Activity [24] of the same molecule?
**A.** 48%

**Q.** What about the Activity [25] of the same molecule?
**A.** 82%

**Q.** What about the Activity [26] of the same molecule?
**A.** 100%

**Q.** What about the Activity [27] of the same molecule?
**A.** 99%

**Q.** What about the Activity [28] of the same molecule?
**A.** 100%

**Q.** And the Activity [29]?
**A.** 100%
